Only some compounds are listed: those with a hit (about 2.3% of all), similar ones and a draw of the others.
NR2E3 ag-1 = NR2E3 agonists in two-hybrid cells, primary screen, cell-based, luminescence, CHO-S, Gal4-NCOR/VP16-NR2E3 | 360,000 compounds, 0.35% hits | Photoreceptor-specific nuclear receptor (Homo sapiens), Q9Y5X4 | inhibition of corepressor binding, % at 3.98 µM | luciferase;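 active = inhibition above the mean of all tested compounds plus 3 SD, cut at about 70% in these data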;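 also: 0% = DMSO with NR2E3 transfected cells and 100% = cells lacking NR2E3 construct; higher means lower luciferase signal from less NR2E3 corepressor binding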
Target sequence (Q9Y5X4 whole entry, looked up, the tested form may be a part): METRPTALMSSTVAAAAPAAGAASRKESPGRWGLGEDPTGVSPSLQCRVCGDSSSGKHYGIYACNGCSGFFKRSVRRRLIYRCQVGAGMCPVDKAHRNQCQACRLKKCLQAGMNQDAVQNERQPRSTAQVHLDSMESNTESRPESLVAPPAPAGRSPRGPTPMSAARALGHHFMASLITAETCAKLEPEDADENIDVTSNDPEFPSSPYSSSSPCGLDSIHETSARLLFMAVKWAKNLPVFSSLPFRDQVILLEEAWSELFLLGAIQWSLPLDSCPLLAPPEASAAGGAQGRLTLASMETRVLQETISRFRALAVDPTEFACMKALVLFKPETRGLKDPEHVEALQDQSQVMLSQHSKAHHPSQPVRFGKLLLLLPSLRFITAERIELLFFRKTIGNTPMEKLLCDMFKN
NR2E3 ag-2 = inhibitors of NR2E3-RetCOR corepressor binding, primary screen, NR2E3 agonist project, biochemical, TR-FRET, GST-NR2E3, biotin-RetCOR; inhibition of corepressor binding, % at 4.78 µM; 1536-well; Photoreceptor-specific nuclear receptor (Homo sapiens), Q9Y5X4; 320,000 compounds, 0.12% hits; AID 2300, 2010;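 active = percent inhibition above the cutoff of mean plus 3 SD of all tested compounds, set per screening campaign, cut at about 20% in these data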;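 also: 0% = DMSO wells and 100% = biotin wells as full block of FRET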
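system = GST-tagged NR2E3 plus biotinylated RetCOR corepressor | input = 1.35 nM GST-NR2E3 | also added = 7 nM biotin-RetCOR | schedule = 5 h incubation at 4 °C | measured by = TR-FRET with europium anti-GST and streptavidin-D2, 340 nm excitation | read-out = percent loss of FRET ratio relative to control wells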
GalR3 antagonist = GalR3 antagonists in HEK293 cells, primary screen, cell-based, fluorescence readout | HEK293 GalR3-CNG cAMP membrane potential fluorescence; galR3 body fused to GalR1 C-terminus | inhibition, % at 3 µM | 360,000 compounds, 0.44% hits;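 active = inhibition above the screen-wide average plus 3 SD, cut at about 13% in these data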;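 also: forskolin and galanin both at EC90 stimulate the cells; cAMP rise reported by CNG channel membrane potential dye signal; 0% = forskolin plus galanin with DMSO and 100% = forskolin alone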
Target sequence (O60755 1-299 limits assumed): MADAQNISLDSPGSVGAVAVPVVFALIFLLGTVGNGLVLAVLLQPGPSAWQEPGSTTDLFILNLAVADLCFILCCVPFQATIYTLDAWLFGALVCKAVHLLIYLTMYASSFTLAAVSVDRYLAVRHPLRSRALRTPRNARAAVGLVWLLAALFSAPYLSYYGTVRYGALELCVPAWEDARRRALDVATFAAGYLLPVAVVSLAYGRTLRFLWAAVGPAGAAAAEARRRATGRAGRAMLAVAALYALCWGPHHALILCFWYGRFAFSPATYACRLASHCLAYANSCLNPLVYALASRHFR
CHT inh = inhibitors of human choline transporter CHT; CHT-expressing cells, membrane potential dye, choline response; active compounds read low; B-score at 10 µM; AID 488975, 2010; 310,000 compounds, 0.86% hits;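 active = B-score over 3 SD under the library average, and starting fluorescence ratio not unusually high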;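 also: choline stimulus applied at its EC90 after an EC20 pre-addition; B-score computed on integrated fluorescence ratio after choline addition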
NR2F2 inh = NR2F2 transcriptional activity inhibitors, primary screen, cell-based, luciferase reporter, HEK293T, luminescence; COUP transcription factor 2 (Homo sapiens), P24468; HEK293T NGFI-A luciferase reporter; inhibition, % at 8.6 µM; 370,000 compounds, 0.7% hits; AID 686940, 2013;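 active = inhibition above a per-plate cutoff, mean inhibition of test wells between control levels plus 3 SD, cut at about 38% in these data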;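 also: cells cotransfected with COUP-TFII expression vector driving the NGFI-A reporter; 0% = median of COUP-TF2 test wells and 100% = reporter-only cells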
CHT allo act = CHT positive allosteric modulators, primary screen, cell-based, membrane potential dye, choline EC20; CHT-expressing cells; active compounds read high; LV-AA mutant CHT in HEK293 cells; 310,000 compounds, 0.49% hits; AID 488977, 2010; High affinity choline transporter 1 (Homo sapiens), Q9GZV3; B-score at 10 µM;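 active = initial fluorescence not abnormally high and integrated response B-score, plate-corrected, over 3 SD above library mean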
CHT block conf = CHT inhibitors, confirmation, cell-based, membrane potential dye, duplicate. shares compounds with CHT inh. CHT-expressing cells, choline membrane potential dye; LV-to-AA substituted CHT, HEK293 cells. CHT activity remaining % of control (active compounds read low), % at 10 µM. 2,400 compounds, 70% hits. AID 493221, 2011;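 active = choline transporter activity left, mean of duplicates at 10 µM, below buffer-only control mean minus 3 SD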;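 also: depolarization triggered by choline at its EC90 following an EC20 pre-addition; 0% = hemicholinium-3 full block and 100% = buffer-only control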
HEK293 MPD ctr = membrane potential effects in parental HEK293, counter-screen for CHT inhibitor project, cell-based, membrane potential dye | 2,400 compounds, 4% hits | shares compounds with CHT inh | choline response; active = decrease or increase beyond buffer ±3SD | membrane potential ratio readout (active if shifted either direction beyond buffer ±3SD; no single direction) at 10 µM;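 also: parental cells lack the transporter so any hit is non-specific; ratio is peak minus trough fluorescence over baseline after EC90 choline challenge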
* marks the source's active call; other numbers are inactive results; i = inactive; nt = no result given.

SMILES	NR2E3 ag-1	NR2E3 ag-2	GalR3 antagonist	CHT inh	NR2F2 inh	CHT allo act	CHT block conf	HEK293 MPD ctr
COc1ccc(-n2c(SC/C=C/c3ccccc3)nnc2-c2cccs2)cc1	nt	nt	nt	nt	16	nt	nt	nt
CCOc1ccc(/C=C2\SC(=S)N(NS(=O)(=O)c3ccccc3)C2=O)cc1OC	19	-2	3	-5.8*	19	i	56%*	i
CC(C)(C)c1ccc(C(=O)CC(Sc2ccc(Cl)cc2)C(=O)O)cc1 (stereo not given)	23	-3	-3	-8.4*	-10	i	6.4%*	i
O=C(CSc1nc(-c2ccccc2)cc(C(F)(F)F)n1)N1CCOCC1	-31	0	-4	-5.8*	7	i	i	i
Cc1ccc(/C=C/C(=O)c2ccc(O)cc2)cc1	-56	2	-1	i	-48	i	nt	nt
Cc1ccc(S(=O)(=O)/N=C2\C=C(Nc3cccc(C(=O)O)c3)C(=O)c3ccccc32)cc1	-27	3	-2	-5.9*	2	i	41%*	2.5*
CC(=O)N(C)c1ccc(NC(=O)C(Sc2ccccc2)c2ccccc2)cc1 (stereo not given)	-31	1	-8	-5.5*	-34	i	65%*	i
CC(C)c1nnc(NC(=O)c2nc(S(=O)(=O)Cc3ccc(F)cc3)ncc2Cl)s1	24	5	-9	-6.2*	-2	i	19%*	i
CC(COc1cccc(C(F)(F)F)c1)CN1CCC(C(O)(c2ccccc2)c2ccccc2)CC1 (stereo not given)	nt	nt	nt	nt	0	nt	nt	nt
O=C(Nc1cccc(C(F)(F)F)c1)OC1CC2CC1[C@H]1CCCCN1[C@H]2Cc1ccccc1 (stereo not given in full)	nt	nt	nt	nt	23	nt	nt	nt
COC(=O)[C@]12C[C@H](CC(=O)N3CCC(c4ccccc4)CC3)C(=O)N(Cc3ccco3)C1=C[C@H](C1CCCC1)O[C@@H]2C	nt	nt	nt	nt	-19	nt	nt	nt
COc1ccc(C(=O)NCc2cnn(C)c2C)cc1OC1CCN(C(C)C)CC1	14	3	-2	-11*	1	i	12%*	i
CN1CCCN(S(=O)(=O)c2ccc3c(c2)CCC(=O)N3)CC1	nt	nt	nt	nt	9	nt	nt	nt
Cc1[nH]n(-c2cccc(Cl)c2)c(=O)c1-c1ccccc1	-27	-2	0	-6.1*	9	i	68%*	i
CC(C)(C)CC(=O)NCCc1csc(-c2ccccc2)n1	-25	-5	-4	-5.3*	-38	i	55%*	i
O=C(Nc1ccc(C(F)(F)F)cc1)OC1CC2CC1[C@H]1CCCCN1C2 (stereo not given in full)	nt	nt	nt	nt	-2	nt	nt	nt
CCN(CC)C(=O)CSc1nc2ccc(NC(=O)CSc3nccn3C)cc2s1	-1	1	0	-9.6*	1	i	25%*	i
CC(C)(C)c1ccc(S(=O)(=O)N2CCCC2C(=O)N2CCN(c3ccccc3)CC2)cc1 (stereo not given)	nt	nt	nt	nt	15	nt	nt	nt
COC(=O)c1cc(-c2ccc(C)c(C)c2)c(=O)n2c1CCC2	nt	nt	nt	nt	-4	nt	nt	nt
COc1ccc(NC(=O)C2Cc3c(-c4ccc(NC(C)=O)cc4)ccnc3O2)cc1OC (stereo not given)	1	nt	-2	nt	-5	nt	nt	nt
Nc1[nH]c2cc(Cl)ccc2c1C(=O)N1CCOCC1	nt	nt	nt	nt	-13	nt	nt	nt
Clc1ccc(-n2c(SCc3cccc4ccccc34)nnc2-c2cccnc2)cc1	nt	nt	nt	nt	18	nt	nt	nt
Cn1c(=O)[nH]c2c(Br)nccc21	nt	nt	nt	nt	-21	nt	nt	nt
CCOC(=O)C1(CCCc2ccccc2)CCN(C(=O)CCCn2cncn2)CC1	-1	0	-6	-5*	15	i	i	i
O=S(=O)(NCCN1CCOCC1)c1cccs1	7	-3	-5	-9.3*	-5	i	i	i
SMILES	NR2E3 ag-1	NR2E3 ag-2	GalR3 antagonist	CHT inh	NR2F2 inh	CHT allo act	CHT block conf	HEK293 MPD ctr
CCn1c(SCC(=O)c2ccc(-c3ccccc3)cc2)nnc1-c1ccccc1OC	nt	nt	nt	nt	1	nt	nt	nt
Cc1cccc(NC(=O)/C(C#N)=C\c2ccc(C(=O)O)cc2)c1	-12	1	-5	-6.6*	5	i	i	i
CCCc1cc(Nc2c(C)n(C)n(-c3ccccc3)c2=O)n2c(nc3ccccc32)c1C#N	-7	1	0	-8*	-4	i	38%*	i
Cn1nc(-c2ccccc2)c2nc3ccccc3nc21	-9	0	-3	-6.3*	-1	i	i	-9.9*
COC(=O)C1CN(Cc2cn(CCOC(C)=O)nn2)CCS(=O)(=O)N1Cc1ccc(C)cc1 (stereo not given)	nt	nt	nt	nt	6	nt	nt	nt
Cc1cc(C)n2nc(-c3ccsc3-n3c(C)ccc3C)cc2n1	-8	-4	-4	i	20	i	nt	nt
COc1ccc(N2C(=O)CC(Cc3ccccc3)C2=O)cc1 (stereo not given)	11	-2	-6	i	-4	i	nt	nt
Cc1ccc(C(=O)CSc2nnc(-c3ccco3)n2C)cc1	-37	2	-3	-5.4*	-8	i	69%*	i
Cc1ccc(NC(=O)Cc2cccc(OC(F)(F)F)c2)c(S(=O)(=O)N2CCOCC2)c1	nt	nt	nt	nt	8	nt	nt	nt
CCn1c(SCC(=O)Nc2ccccc2C(=O)OC)nnc1-c1ccc(N)cc1	10	-3	-2	i	7	i	nt	nt
C=CCn1c(SCC(=O)c2ccc(OC)cc2)nnc1-c1ccc2c(c1)OCO2	-20	4	-6	-15*	3	i	i	i
O=c1c2cc(Br)ccc2nc(-c2cccc(C(F)(F)F)c2)n1O	23	1	3	-6*	-9	i	39%*	i
CC(C)N1CCCCC(NC(=O)c2ccc(-c3ccccc3)cc2)C1=O (stereo not given)	nt	nt	nt	nt	0	nt	nt	nt
COc1ccc2c(c1)cc1n2CCN=C1N	3	2	-5	i	-5	i	nt	nt
